The source of these data is ChEMBL document CHEMBL1132112, “Novel modifications in the alkenyldiarylmethane (ADAM) series of non-nucleoside reverse transcriptase inhibitors” (J Med Chem, 1999).

Structures are written as SMILES. Bounds are passed on as bounds.

Data set [1] deals with CEM-SS. The data set can be described thus: 50% inhibitory concentration for cytopathicity of HIV-1 RF in CEM-SS cells. As to conditions: Homo sapiens; call rule not given here. It counts as functional, cell-based. The essentials:
(§1)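 CEM-SS cells infected with HIV-1 RF; drug-induced protection from viral cytopathic effect read by XTT, as percent of uninfected drug-free control. EC50 is the concentration giving 50% protection. Triplicate wells on each plate, two sister plates; the plate EC50s (each a triplicate average) were averaged. XTT results were confirmed by supernatant RT and p24 levels. NA means no inhibition up to the concentration cytotoxic to uninfected cells.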
(In general: Damage to the host cells serves as the signal in cytopathic effect assays.)

The test system of the next data set is CCRF-CEM. The data set can be described thus: Concentration inhibiting 50% of mock-infected CEM cells. It counts as functional. As to conditions: Homo sapiens. The essentials: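 Uninfected (mock-infected) CEM-SS cultures exposed to drug. Viability by XTT, expressed as percent of drug-free control. CC50 is the concentration causing 50% cell death. Triplicates on each plate, two sister plates averaged.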

Data set [2] has as its target T1, Human immunodeficiency virus type 1 reverse transcriptase (Human immunodeficiency virus 1, UniProt Q72547). As to the kind of experiment: Inhibition of HIV-1 Reverse transcriptase using poly-(rc)-oligo(dg) as the template primer. Summed up: (§2)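 Purified p66/51 HIV-1 reverse transcriptase. Inhibition read as incorporation of [32P]-TTP into poly(rA)·oligo(dT) or of [32P]GTP into poly(rC)·oligo(dG) homopolymer template-primer.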

Data set [3] can be described thus: Therapeutic index was determined for the compound as CC50/EC50. As to conditions: read-out: TI. Summed up: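 Ratio of CC50 (XTT viability, uninfected CEM-SS) to EC50 (XTT protection from HIV-1 RF cytopathicity in CEM-SS). Both values come from triplicates on each plate, two sister plates averaged. NA means no antiviral inhibition up to the cytotoxic concentration.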

Data set [4] has as its system CEM-SS. As to the kind of experiment: 50% inhibitory concentration for cytopathicity of HIV-1 RF in CEM-SS cells; NA=Not active (EC50 uM). The data set is classed as functional, cell-based, Homo sapiens. The essentials:
as §1

Data set [5] deals with T1, Human immunodeficiency virus type 1 reverse transcriptase. The data set can be described thus: Inhibition of HIV-1 Reverse transcriptase using poly-(ra)-oligo(dt) as the template primer. As to conditions: read-out: IC50. Summed up: as §2

The EC50 is the concentration giving half of the maximal effect. In general, CC50 refers to the concentration giving 50% cytotoxicity. A lower CC50 goes with harm at low concentration. A word on the IC50: it is the point on the concentration scale where inhibition reaches its midpoint.

Regarding `CCC(=O)CCCC=C(c1cc(Cl)c(OC)c(C(=O)OC)c1)c1cc(Cl)c(OC)c(C(=O)OC)c1`, in the data set with CEM-SS [1], the EC50 amounted to 2.8 µM. In the data set on CCRF-CEM, this compound came in with a CC50 of 24.6 µM. This compound yielded an IC50 in data set [2] of 1 µM. In addition, the selectivity ratio in data set [3] turned out to be 8.8.
With `CCNC(=O)OCCCCC=C(c1cc(Cl)c(OC)c(C(=O)OC)c1)c1cc(Cl)c(OC)c(C(=O)OC)c1`, in the data set on CEM-SS [4], the EC50 result was “Not Active”. Further, it took 8.4 µM to reach half-maximal cytotoxicity in the data set on CCRF-CEM (CC50). In addition, the IC50 in data set [2] amounted to 3.2 µM; in data set [5] it was 1.2 µM.
With `COC(=O)CCCC=C(c1cc(F)c(OC)c(C(=O)OC)c1)c1cc(F)c(OC)c(C(=O)OC)c1`, a half-maximal response in the data set on CEM-SS [1] (EC50) required 1.9 µM. The same compound displayed a CC50 in the data set on CCRF-CEM of 68.3 µM. For the same compound, in data set [3], the selectivity ratio amounted to 35.9.
In the data set with CEM-SS [1], `COC(=O)c1cc(C(=CCCCCN=[N+]=[N-])c2cc(Cl)c(OC)c(C(=O)OC)c2)cc(Cl)c1OC` came in with an EC50 of 7.1 µM. Half-maximal cytotoxicity in the data set with CCRF-CEM (CC50) was put at 176 µM. The IC50 in data set [2] stood at 1.3 µM; in data set [5] it was 0.8 µM.
Take `COC(=O)c1cc(C(=CCC2OCCO2)c2cc(Cl)c(OC)c(C(=O)OC)c2)cc(Cl)c1OC`: the midpoint of the response with CEM-SS [1], the EC50, lay at 6.5 µM. In the data set on CCRF-CEM, it took 26 µM to reach half-maximal cytotoxicity (CC50). For the same compound, the IC50 in data set [2] was 3.2 µM; in data set [5], 20.5 µM. For the same compound, the selectivity ratio in data set [3] was 4.
For the compound `COC(=O)CCCCC(c1cc(Cl)c(OC)c(C(=O)OC)c1)c1cc(Cl)c(OC)c(C(=O)OC)c1`, the half-maximal effective concentration (EC50) entry in the data set on CEM-SS [4] is “Not Active”. This compound registered a CC50 with CCRF-CEM of 21.3 µM. In data set [2], this compound displayed an IC50 of 100 µM.
`COC(=O)CCC=C(c1cc(Cl)c(OC)c(C(=O)OC)c1)c1cc(Cl)c(OC)c(C(=O)OC)c1`: in the data set with CEM-SS [1], the EC50 came out at 4.8 µM. In the data set with CCRF-CEM, this compound returned a CC50 of 29.4 µM. Besides, the IC50 is 7.2 µM in data set [2] and over 100 µM in data set [5]. Besides, the selectivity ratio in data set [3] stood at 6.1.
As to `CCC1(CCCC=C(c2cc(Cl)c(OC)c(CO)c2)c2cc(Cl)c(OC)c(CO)c2)OCCO1`, in the data set on CEM-SS [4], the EC50 entry is “Not Active”. The midpoint of cytotoxicity in the data set with CCRF-CEM, the CC50, lay at 16.9 µM. The IC50 in data set [2] turned out to be 3.2 µM; in data set [5], 31.6 µM.
Regarding `CCC(=O)CCCC=C(c1cc(Cl)c(OC)c(CO)c1)c1cc(Cl)c(OC)c(CO)c1`, the EC50 result in the data set with CEM-SS [4] is “Not Active”. In the data set on CCRF-CEM, this compound gave a CC50 of 14.2 µM.
`CCCCCC=C(c1cc(F)c(OC)c(C(=O)OC)c1)c1cc(F)c(OC)c(C(=O)OC)c1`: the EC50 result with CEM-SS [4] is “Not Active”. In addition, the CC50 with CCRF-CEM is 13.4 µM. This compound returned an IC50 in data set [2] of 10 µM.
On to `COC(=O)CCCCC=C(c1cc(Cl)c(OC)c(C(=O)OC)c1)c1cc(Cl)c(OC)c(C(=O)OC)c1`, for which it took 1.5 µM to reach a half-maximal effect in the data set on CEM-SS [1] (EC50). Besides, the CC50 with CCRF-CEM came to 152 µM. Moreover, the IC50 in data set [2] stood at 0.47 µM; in data set [5] it was 3.35 µM. Besides, the selectivity ratio in data set [3] came out at 101.
`COC(=O)c1cc(C(=CCCCC=O)c2cc(Cl)c(OC)c(C(=O)OC)c2)cc(Cl)c1OC`: the EC50 entry with CEM-SS [4] is listed as “Not Active”. Further, the CC50 with CCRF-CEM stood at 9.6 µM. For the same compound, the IC50 in data set [2] is 4.9 µM; in data set [5] it was 4.2 µM.
For the compound `COC(=O)c1cc(C(=CCCc2ccccc2)c2cc(Br)c(OC)c(C(=O)OC)c2)cc(Br)c1OC`, the EC50 result in the data set with CEM-SS [4] is “Not Active”. This compound registered a CC50 in the data set with CCRF-CEM of 31.5 µM.
Turning to `COC(=O)CC=C(c1cc(Cl)c(OC)c(C(=O)OC)c1)c1cc(Cl)c(OC)c(C(=O)OC)c1`, the EC50 entry in the data set with CEM-SS [4] is given as “Not Active”. Moreover, the CC50 with CCRF-CEM came out at 13.3 µM. Moreover, the IC50 in data set [2] was 2.2 µM; in data set [5], over 100 µM.
Compound `COC(=O)c1cc(C(=CCCCCBr)c2cc(Cl)c(OC)c(C(=O)OC)c2)cc(Cl)c1OC` yielded an EC50 with CEM-SS [1] of 2.8 µM. The compound further displayed a CC50 in the data set on CCRF-CEM of 98.7 µM. For the same compound, the figures for the IC50 in data set [2] and in data set [5] were 11 µM and 1.9 µM, respectively.
